# KCNK9 inh: inhibitors of human KCNK9 two-pore domain potassium channel. Q9NPC2. HEK293 KCNK9, FluxOR thallium flux fluorescence; hits give low values. B-score at 10 µM. 310,000 compounds, 1.2% hits. AID 488922;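 active = ratio B-score over 3 SD below the library mean, with starting fluorescence within 5 SD of its mean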;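 also: negative B-score means less thallium flux so channel inhibition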
# KCNQ1 pot: potentiates or activates the human KCNQ1 potassium channel; P51787; CHO-K1 KCNQ1, thallium flux FluxOR fluorescence; hits give high values; B-score at 10 µM; 310,000 compounds, 0.35% hits; AID 2648;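 active = fluorescence ratio B-score, a plate-corrected score, at least three library SD, with initial intensity B-score within 5 SD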
#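 Test system: CHO-K1 cells stably expressing KCNQ1 / Medium: assay buffer / Also added: depolarizing K+/Tl+ stimulus, K2SO4 and Tl2SO4 each 12.5 mM in 5x stock / Incubation: 90 min dye loading and 20 min compound exposure, both at room temperature / Signal: thallium influx via FluxOR fluorescence, kinetic imaging / Evaluation: B score of baseline-normalized fluorescence ratio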
# Kir21 inh: inhibitors of mouse Kir2.1 inward-rectifier potassium channel | P35561 | B-score at 10 µM | 310,000 compounds, 0.85% hits | AID 1672 | HEK293-Kir2.1, FluxOR thallium flux fluorescence; hits give low values;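 active = fluorescence ratio B-score at or below minus 3 SD of library scores, with starting-brightness B-score within 2 SD, cut at about -4.2 in these data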;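 also: channel flux triggered by added potassium and thallium sulfate stimulus; B-score of peak minus minimum fluorescence over baseline after thallium stimulus; more negative B-score means stronger Kir2.1 block with less thallium influx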
# Target sequence (P35561 whole entry, looked up): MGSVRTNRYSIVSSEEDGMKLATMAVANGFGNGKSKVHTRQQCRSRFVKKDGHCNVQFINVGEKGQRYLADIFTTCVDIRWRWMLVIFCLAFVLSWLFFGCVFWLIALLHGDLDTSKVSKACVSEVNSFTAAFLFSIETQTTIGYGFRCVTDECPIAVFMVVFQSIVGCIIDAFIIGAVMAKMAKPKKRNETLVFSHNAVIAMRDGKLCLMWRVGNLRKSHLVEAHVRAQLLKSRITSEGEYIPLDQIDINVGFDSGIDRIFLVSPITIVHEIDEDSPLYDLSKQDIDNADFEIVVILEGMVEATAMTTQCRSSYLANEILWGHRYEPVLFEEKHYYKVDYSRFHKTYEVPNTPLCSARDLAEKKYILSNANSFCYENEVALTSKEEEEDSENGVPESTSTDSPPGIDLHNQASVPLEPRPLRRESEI
# KCNQ1 inh: inhibitors of human KCNQ1 potassium channel | P51787 | CHO-K1 KCNQ1, FluxOR thallium flux fluorescence; hits give high values | B-score at 10 µM | 310,000 compounds, 1.3% hits;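 active = compounds whose thallium flux B-score, printed positive for inhibition, exceeds three library SD while starting fluorescence stays within three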;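 also: channel opened by potassium depolarization with thallium stimulus after 20 min compound exposure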
# KCNK3 inh: human KCNK3 channel inhibition, primary screen; AID 602410; CHO-KCNK3 thallium flux, FluxOR fluorescence; hits give low values; O14649; 340,000 compounds, 0.84% hits; B-score at 10 µM;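 active = B-score under library mean minus 4 SD, starting fluorescence ratio at most library mean plus 5 SD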;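 also: more negative B-score means stronger inhibition of thallium flux through KCNK3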
# hERG protect: shields human hERG channel from block by proarrhythmic agents; Q12809; CHO-hERG, FluxOR thallium flux, dofetilide IC70 present; activation (rescue from dofetilide block), less the hit threshold, % at 10 µM; 310,000 compounds, 0.51% hits; AID 1511;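 active = activation above the mean of controls blocked by dofetilide plus 5 SD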;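 also: thallium influx through hERG after potassium depolarization seen as dye fluorescence rise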
# Starred values were filed as active, the others as inactive; i = inactive; . = no result shown. Hits are enriched below; roughly 3.8% of the tested compounds scored in any of these assays.
SMILES,KCNK9 inh,KCNQ1 pot,Kir21 inh,KCNQ1 inh,KCNK3 inh,hERG protect
COc1cccc(NC(=S)NNC(=O)c2ccccc2OC(F)F)c1,i,i,-0.04,i,i,-13
CN1CCN(C(=S)C(=O)Nc2ccc(Br)cc2)CC1,i,i,1.1,i,i,-3
O=C(CCl)N1CCN2C(=O)c3ccccc3C12c1ccc(Cl)cc1 (stereo not drawn),i,i,-4.6*,i,i,-24
Oc1ccc2ccccc2c1/C=N/Nc1ccccc1,i,i,1.2,i,i,-5
CCCC1CC(=O)NC1(C(=O)OCC)C(=O)OCC (stereo not drawn),.,.,.,.,i,.
CCCCCCN1CC(=O)N2Cc3[nH]c4ccccc4c3C[C@H]2C1=O,i,i,-1.1,i,i,-4
Cc1ccc(C(=O)c2cc([N+](=O)[O-])ccc2N2CCCCC2)c(C)c1,-7.5*,i,0.4,i,i,-4
CCOC(=O)N1CCN(C(=O)COC(=O)c2cc(Cl)cc(Cl)c2)CC1,.,.,.,.,i,.
CCCCN(CC)CCCNC(=O)c1ccc(CS(=O)(=O)c2ccccc2C)o1,i,i,-0.53,i,i,-5
O=C(OCCc1cc2ccccc2c(=O)o1)N1CCOCC1,.,.,.,.,i,.
CCCCCC(=O)NC(NC(=S)NC1CCS(=O)(=O)C1)C(Cl)(Cl)Cl (stereo not drawn),i,i,0.19,i,i,5.6*
CC(Oc1ccc(Cl)cc1)C(=O)N1CCCc2ccccc21 (stereo not drawn),i,i,-5.7*,i,i,-7
COc1cc(CNCc2ccc(SC)cc2)cc(OC)c1,i,i,-5.2*,i,i,-7
C=CCN(CC=C)C(=S)Nc1cc(Cl)ccc1OC,i,i,-0.34,i,i,1
Oc1ccc(CNc2ccccc2F)c2cccnc12,i,i,-0.55,7*,i,-11
C=CCNC(=S)NNC(=O)c1ccc([N+](=O)[O-])cc1,i,i,-0.56,i,i,0
Cc1ccc(S(=O)(=O)NC(=S)NC2CCCCC2)cc1,i,i,-1,i,i,7.5*
Cc1cc(C)c(C(=O)c2ccc(C(=O)N3CCCCC3)cc2)c(C)c1,i,i,0.21,i,i,14*
CCc1nc(SCc2ccc(Cl)cc2)n[nH]1,i,i,0.14,i,i,-7
CCc1ccc2c(CN3CCN(Cc4ccccc4)CC3)cc(=O)oc2c1,i,i,-5.2*,i,i,-18
COc1ccc(C(C)=O)cc1CSc1nc(C)cc(C)n1,i,i,0.47,i,i,-13
CC(C)CCNC(=O)C(c1ccc(O)cc1)N(C(=O)C1COc2ccccc2O1)c1cccc(O)c1 (stereo not drawn),i,i,-1.1,7*,i,-13
CSc1nc2ccccc2cc1/C=C(\C#N)c1cccc(C)c1,i,i,1.8,i,i,-7
COc1ccccc1N1C(=O)S/C(=C\c2ccc(C)s2)C1=O,i,i,0.08,i,i,4.8*
Cc1ccc(N2CC(C(=O)Nc3ccc(S(=O)(=O)N4CCOCC4)cc3)CC2=O)cc1Cl (stereo not drawn),i,i,0.7,i,i,-9
SMILES,KCNK9 inh,KCNQ1 pot,Kir21 inh,KCNQ1 inh,KCNK3 inh,hERG protect
CC(C)NC(=O)CC(c1ccccc1)c1cc(Br)ccc1O (stereo not drawn),i,i,-0.18,i,i,-18
Cc1ccc(S(=O)(=O)N2CCC(=O)N(CCOCc3cccc(Cl)c3)CC2)cc1,i,i,-5.5*,i,i,-8
O=C(NCCc1cccc(Cl)c1)c1ccc(OC2CCN(Cc3ccccn3)CC2)cc1,i,i,-5.4*,i,i,-19
COCCn1c(SCC(=O)Nc2ccc(F)cc2F)nc2c([nH]c3ccccc32)c1=O,i,i,-1.3,i,i,-3
CC(C)c1ccc(NC(=S)Nc2ccc(OC(F)(F)F)cc2)cc1,i,i,-0.76,10*,i,-9
Cc1cc(-c2ccccc2)n[nH]1,i,i,1.2,i,i,-9
Nc1ccc(C(=O)N/N=C/c2cccc(Oc3ccccc3)c2)cc1,i,i,-11*,i,i,-13
COc1ccc(CN(C(=O)c2nsc(Cl)c2Cl)C(C(=O)NC2CCCC2)c2ccc(C)cc2)cc1 (stereo not drawn),i,i,0.62,11*,i,-18
Cc1nc(C)c(C(=O)NNS(=O)(=O)c2ccc3ccccc3c2)s1,i,i,-0.4,i,i,-18
COC(=O)c1sc(S(=O)(=O)Nc2c(C)nn(C)c2C)c(C(=O)OC)c1C,.,.,.,.,i,.
O=C(Cc1ccccc1)NC1CCN(Cc2ccccc2)CC1,i,i,0.96,i,i,-2
Cc1onc(-c2ccccc2Cl)c1C(=O)OCC(=O)N1CCN(c2ccccc2)CC1,i,i,0.35,i,i,-10
Cc1ccccc1N1CCN(C(=O)c2cc(C3CC3)nn2-c2ccccc2)CC1,.,.,.,.,-9*,.
Oc1c(CN2CCOCC2)cc(-c2ccccc2)cc1CN1CCOCC1,i,i,-0.63,i,i,35*
CC(OC(=O)Cc1ccc(Cl)cc1)C(=O)NCCC1=CCCCC1 (stereo not drawn),i,i,-1.1,i,i,-3
CC(C)(C)C1=CC(O)(c2ccccc2)C=C(C(C)(C)C)C1=O,i,i,-1.8,8*,i,-13
O=C(CN1CCC(C(O)(c2ccccc2)c2ccccc2)CC1)Nc1ccccc1,i,i,-4.8*,i,i,-11
CC1CCC(C(C)C)C(OCC(O)CNC(C)c2ccccc2)C1 (stereo not drawn),i,i,-2,i,i,-17
C=CCn1c(C)nnc1SCC(=O)NC1CCCCC1,i,i,1.4,i,i,-4
OC(COc1c(F)cc(Br)cc1F)CN1CCc2ccccc2C1 (stereo not drawn),i,i,-7*,i,i,-1
O=[N+]([O-])c1ccc(O)c(N=Cc2sc3ccccc3c2O)c1,i,i,-0.1,i,i,-18
Cc1cccc(N2CCN(C(=S)Nc3ccc4nc5n(c(=O)c4c3)CCCCC5)CC2)c1C,i,i,-1.1,i,i,-7
O=C(NCc1ccco1)c1ccc(S(=O)(=O)N2CCCc3ccccc32)cc1,-6.9*,i,-0.99,i,i,-9
CCN(CC)CCCNC(=O)c1ccc2c3n(nc2c1)-c1ccc(Cl)cc1CO3,i,i,-0.55,i,i,-5
CC1(C(=O)NNC(=O)c2cccc([N+](=O)[O-])c2)CC1(Br)Br (stereo not drawn),i,i,-0.98,i,i,-4
CCOCCCNC(=O)CN1C(=O)C(CC)Oc2ccccc21 (stereo not drawn),i,i,-0.13,i,i,0
